{"source": "ChEMBL document CHEMBL4396943", "about": "“The tetrahydroxanthone-dimer phomoxanthone A is a strong inducer of apoptosis in cisplatin-resistant solid cancer cells” (Bioorg Med Chem, 2019)", "key": {"A2780 [1]": {"system": "A2780", "test": "Induction of apoptosis in human A2780 cells assessed as depolarization of mitochondrial membrane potential afer 24 hrs by TMRE staining based flow cytometry", "type": "functional, cell-based", "summary_of_the_method": "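Cells seeded overnight; medium switched to FBS-free just before treatment to avoid TMRE ester cleavage. Exposure 1 h, 2 h or 24 h, then TMRE staining for 20 min. Cells trypsinized, centrifuged at 4 °C and read by flow cytometry. Medium as negative control, 20 µM CCCP as positive control. […]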"}, "A2780 [2]": {"system": "A2780", "test": "Induction of apoptosis in human A2780 cells assessed as depolarization of mitochondrial membrane potential incubated for 2 hrs by TMRE staining based flow cytometry", "type": "functional, cell-based", "summary_of_the_method": "(§1)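 Cells seeded overnight; complete medium swapped for FBS-free medium just before treatment to avoid TMRE ester cleavage. Exposure to PXA for 1 h, 2 h or 24 h. TMRE staining 20 min, cells collected by trypsinisation, ΔΨm read by flow cytometry. Medium served as negative control, 20 µM CCCP as positive control. Mean ± SEM reported.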"}, "J82 [3]": {"system": "J82", "test": "Potency index, ratio of cisplatin IC50 to compound IC50 for antiproliferative activity in cisplatin resistant human J82 cells assessed as reduction in cell viability incubated for 72 hrs by MTT assay", "type": "functional", "summary_of_the_method": "(§2)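 Cells seeded in 96-well plates overnight, exposed 72 h to increasing concentrations. MTT (5 mg/ml) added for 15 min, formazan dissolved in DMSO, absorbance read at 544 nm with 690 nm background subtracted. IC50 is the concentration reducing signal by 50%. Three independent experiments in triplicate. CisR sublines made by weekly intermittent cisplatin exposure for 24–30 weeks.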"}, "A2780 [4]": {"system": "A2780", "test": "Induction of apoptosis in human A2780 cells assessed as accumulation in subG1 phase incubated for 24 hrs by propidium iodide staining based flow cytometry (reference value: 10%)", "type": "functional", "summary_of_the_method": "(§3)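 Cells plated in 24-well plates (about 100,000/well) for one day, then treated 24 h. Where used, caspase inhibitor Q-VD-OPh (20 µM) was added 1 h before. Cells lysed in hypotonic buffer (0.1% sodium citrate, 0.1% Triton X-100, 100 µg/ml propidium iodide) overnight at 4 °C in the dark. Sub-G1 fraction read by flow cytometry. Medium control, cisplatin positive control.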"}, "A2780cisR [5]": {"system": "A2780cisR", "test": "Potency index, ratio of cisplatin IC50 to compound IC50 for antiproliferative activity in human A2780cisR cells assessed as reduction in cell viability incubated for 72 hrs by MTT assay", "type": "functional", "summary_of_the_method": "as §2"}, "J82 [6]": {"system": "J82", "test": "Induction of apoptosis in cisplatin resistant human J82 cells assessed as accumulation in subG1 phase at 5 uM incubated for 24 hrs by propidium iodide staining based flow cytometry relative to control", "type": "functional", "summary_of_the_method": "as §3"}, "MDA-MB-231": {"system": "MDA-MB-231", "test": "Potency index, ratio of cisplatin IC50 to compound IC50 for antiproliferative activity in human MDA-MB-231 cells assessed as reduction in cell viability incubated for 72 hrs by MTT assay", "type": "functional", "summary_of_the_method": "as §2"}, "J82 [7]": {"system": "J82", "test": "Induction of apoptosis in human J82 cells assessed as nuclear condensation by measuring reduced size and increased intensity of nuclei at 50 uM incubated for 24 hrs by hoechst 33342 staining based fluorescence microscopy", "type": "functional, cell-based"}, "A2780cisR [8]": {"system": "A2780cisR", "test": "Antiproliferative activity against human A2780cisR cells assessed as reduction in cell viability incubated for 48 hrs by MTT assay", "type": "functional, cell-based", "summary_of_the_method": "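Cells seeded overnight in 96-well plates, then exposed to increasing concentrations (compound dissolved in DMSO, diluted in medium) for the stated time. MTT (5 mg/ml in PBS) added for 15 min, formazan dissolved in DMSO, absorbance read at 544 nm minus 690 nm background. IC50 = concentration giving 50% signal decrease. At least three independent experiments in triplicate.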"}, "A2780 [9]": {"system": "A2780", "test": "Induction of apoptosis in human A2780 cells assessed as decrease in cIAP expression at 5 uM incubated for 24 hrs by proteome profiler analysis", "type": "functional, cell-based", "summary_of_the_method": "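A2780 cells treated 24 h with 5 µM, then apoptosis-related proteins read on an antibody array (Proteome Profiler human apoptosis array) per kit instructions.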"}, "A2780cisR [10]": {"system": "A2780cisR", "test": "Induction of apoptosis in human A2780cisR cells assessed as depolarization of mitochondrial membrane potential incubated for 2 hrs by TMRE staining based flow cytometry", "type": "functional, cell-based", "summary_of_the_method": "as §1"}, "A2780 [11]": {"system": "A2780", "test": "Ratio of IC50 for antiproliferative activity in human A2780 cells assessed as reduction in cell viability incubated for 24 hrs by MTT assay to IC50 for antiproliferative activity in human A2780 cells assessed as reduction in cell viability incubated for 72 hrs by MTT assay", "type": "functional", "summary_of_the_method": "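MTT assay as for the viability IC50s (overnight seeding, MTT 15 min, DMSO solubilisation, 544/690 nm), with PXA incubation for 24 h versus 72 h. IC50 is the concentration giving a 50% signal decrease. At least three independent experiments.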"}, "HCT-116": {"system": "HCT-116", "test": "Potency index, ratio of cisplatin IC50 to compound IC50 for antiproliferative activity in human HCT116 cells assessed as reduction in cell viability incubated for 72 hrs by MTT assay", "type": "functional", "summary_of_the_method": "as §2"}, "A2780 [12]": {"system": "A2780", "test": "Potency index, ratio of cisplatin IC50 to compound IC50 for antiproliferative activity in human A2780 cells assessed as reduction in cell viability incubated for 72 hrs by MTT assay", "type": "functional", "summary_of_the_method": "as §2"}, "J82 [13]": {"system": "J82", "test": "Cell cycle arrest in human J82 cells assessed as accumulation at G1 phase at 1 uM incubated for 24 hrs by propidium iodide staining based flow cytometry (reference value: 69.6%)", "type": "functional", "summary_of_the_method": "(§4)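 After 24 h exposure, cells washed in ice-cold PBS. About 2 million cells fixed in cold 70% ethanol at −20 °C for at least 24 h. Stained with 0.1% Triton X-100, 200 µg/ml RNase A and 20 µg/ml propidium iodide in PBS, 15 min at 37 °C in the dark. DNA content read by flow cytometry with doublet discrimination. Medium as untreated control, paclitaxel as G2/M control. Three independent experiments.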"}, "CAL-27": {"system": "CAL-27", "test": "Potency index, ratio of cisplatin IC50 to compound IC50 for antiproliferative activity in human CAL27 cells assessed as reduction in cell viability incubated for 72 hrs by MTT assay", "type": "functional", "summary_of_the_method": "as §2"}, "KYSE-510": {"system": "KYSE-510", "test": "Potency index, ratio of cisplatin IC50 to compound IC50 for antiproliferative activity in cisplatin resistant human KYSE-510 cells assessed as reduction in cell viability incubated for 72 hrs by MTT assay", "type": "functional", "summary_of_the_method": "as §2"}, "A2780 [14]": {"system": "A2780", "test": "Induction of apoptosis in human A2780 cells assessed as increase in activation of caspase 3/7 at 10 uM incubated for 24 hrs by hoechst 33342 staining based fluorescence microscopy (reference value: 1.4%)", "type": "functional"}, "A2780 [15]": {"system": "A2780", "test": "Induction of apoptosis in human A2780 cells assessed as depolarization of mitochondrial membrane potential incubated for 1 hr by TMRE staining based flow cytometry", "type": "functional, cell-based", "summary_of_the_method": "as §1"}, "J82 [16]": {"system": "J82", "test": "Induction of apoptosis in human J82 cells assessed as depolarization of mitochondrial membrane potential at 5 to 10 uM incubated for 2 hrs by hoechst 33342 staining based fluorescence microscopy", "type": "functional", "summary_of_the_method": "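J82 cells treated 2 h with PXA, then labelled 20 min with TMRE plus Hoechst 33342. ΔΨm read by high-content fluorescence imaging. Untreated medium and 20 µM CCCP served as controls.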"}, "J82 [17]": {"system": "J82", "test": "Cell cycle arrest in cisplatin resistant human J82 cells assessed as accumulation at G1 phase at 1 uM incubated for 24 hrs by propidium iodide staining based flow cytometry (reference value: 78.1%)", "type": "functional", "summary_of_the_method": "as §4"}}, "note": "pIC50: −log10 of the molar value. Active and inactive are the calls of the source. The calls are words filed in the database; no cut-off is given here.", "data": [{"smiles": "CC(=O)OC[C@]12Oc3c(-c4ccc(O)c5c4O[C@@]4(COC(C)=O)C(=C(O)C[C@@H](C)[C@H]4OC(C)=O)C5=O)ccc(O)c3C(=O)C1=C(O)C[C@@H](C)[C@H]2OC(C)=O", "note": "[PHOMOXANTHONE A]", "values": [{"measurement": "Activity", "setting": "A2780 [1]", "result": "Dose-dependent effect"}, {"measurement": "Activity", "setting": "A2780 [2]", "result": "Dose-dependent effect"}, {"measurement": "pIC50", "setting": "A2780 [2]; A2780, 2 h", "result": 6.12}, {"measurement": "Ratio IC50", "setting": "J82 [3]", "result": 4}, {"measurement": "Activity", "setting": "A2780 [4]", "result": 70, "unit": "%"}, {"measurement": "Ratio IC50", "setting": "A2780cisR [5]", "result": 9}, {"measurement": "Activity", "setting": "J82 [6]", "result": 35, "unit": "%"}, {"measurement": "Ratio IC50", "setting": "MDA-MB-231", "result": "2 - 10"}, {"measurement": "Activity", "setting": "J82 [7]", "result": "Active"}, {"measurement": "pIC50", "setting": "A2780cisR [8]; read-out: IC50", "result": 5.93}, {"measurement": "IC50", "setting": "A2780cisR [8]; read-out: pIC50 (converted)", "result": 1170, "unit": "nM"}, {"measurement": "Activity", "setting": "A2780 [9]", "result": "Active"}, {"measurement": "Activity", "setting": "A2780cisR [10]", "result": "Dose-dependent effect"}, {"measurement": "pIC50", "setting": "A2780cisR [10]", "result": 6.07}, {"measurement": "Ratio IC50", "setting": "A2780 [11]", "result": 2.5}, {"measurement": "Ratio IC50", "setting": "HCT-116", "result": "2 - 10"}, {"measurement": "Ratio IC50", "setting": "A2780 [12]", "result": 7}, {"measurement": "Activity", "setting": "J82 [13]", "result": 65, "unit": "%"}, {"measurement": "Ratio IC50", "setting": "CAL-27", "result": "2 - 10"}, {"measurement": "Ratio IC50", "setting": "KYSE-510", "result": "2 - 10"}, {"measurement": "Activity", "setting": "A2780 [14]", "result": 83, "unit": "%"}, {"measurement": "Activity", "setting": "A2780 [15]", "result": "Dose-dependent effect"}, {"measurement": "pIC50", "setting": "A2780 [15]; A2780, 1 h", "result": 6.00}, {"measurement": "Activity", "setting": "J82 [16]", "result": 100, "unit": "%"}, {"measurement": "Activity", "setting": "J82 [17]", "result": 76.3, "unit": "%"}]}]}
